Experimental data reported in ChEMBL document CHEMBL1147162, “Synthesis, pharmacological evaluation and electrochemical studies of novel 6-nitro-3,4-methylenedioxyphenyl-N-acylhydrazone derivatives: Discovery of LASSBio-881, a new ligand of cannabinoid receptors” (2007).
Active and inactive are the calls of the source.

How the values were obtained:
Rattus norvegicus [1] = experiment: Antiinflammatory activity against carrageenan-induced paw edema in Wistar rat at 300 umol/kg, po after 3 hrs; assay type: functional
Method in brief: (§1)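 Fasted Wistar rats of both sexes (150–200 g) were dosed orally at 300 µmol/kg in 5% arabic gum in saline. One hour later they were injected subplantar with 0.1 mg/paw carrageenan, with saline in the contralateral paw. Paw volume was read by plethysmometer 3 h later as the difference between the paws. Results are % inhibition vs vehicle; ID50 is also given.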

Mus musculus [2] = experiment: Antiinflammatory activity against TPA-induced ear edema in Swiss mouse at 300 umol/kg, po after 6 hrs; assay type: functional
Method in brief: (§2)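 Fasted Swiss mice received an oral dose of 300 µmol/kg (5% arabic gum suspension) 1 h before topical challenge on the right ear (20 µl acetone): AA 500 µg/ear or TPA 2 µg/ear. The left ear got acetone. Ears were weighed from 7 mm punches 1 h after AA or 6 h after TPA. Inhibition = (C−T)/C×100 vs vehicle.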

[3] = test system: Radical scavenging activity; experiment: Antioxidant activity assessed as DPPH radical scavenging activity at 0.1 mM; assay type: functional
Rattus norvegicus [4] = experiment: Antiinflammatory activity against carrageenan-induced paw edema in Wistar rat; assay type: functional; conditions: read-out: ID50 (the source's name); method in brief: as §1
Mus musculus [5] = experiment: Antiinflammatory activity against AA-induced ear edema in Swiss mouse at 300 umol/kg, po after 1 hr; assay type: functional; method in brief: as §2
Mus musculus [6] = experiment: Antihyperalgesic effect against formalin-induced pain in mouse at 100 umol/kg, po assessed as licking activity in neurogenic phase; assay type: functional
Method in brief: (§3)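 Mice injected subplantar in one hind paw with 20 µL 2.5% formalin; compounds given orally at 100 µmol/kg in 5% arabic gum 60 min before. Time spent licking or biting the injected paw was recorded, with the neurogenic phase at 0–5 min and the inflammatory phase at 15–30 min. Percent inhibition is vs vehicle (ANOVA/Dunnett).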

Mus musculus [7] = experiment: Antihyperalgesic effect against formalin-induced pain in mouse at 100 umol/kg, po assessed as licking activity in inflammatory phase; assay type: functional; method in brief: as §3
[8] = Antioxidant activity assessed as hydroxyl radical degradation at 0.5 mM; assay type: functional
Method in brief: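 2-Deoxy-D-ribose (10 mM) was incubated with Hepes pH 7.2 (10 mM), compound in DMSO (0.5 mM) and H2O2 (1 mM) for 1 h at 37 °C, started with Fe(NH4)2(SO4)2 10 µM. Results are % degradation vs vehicle.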

[9] = Antioxidant activity assessed as superoxide degradation at 0.25 mM; assay type: functional
Method in brief: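 The reaction was started with xanthine oxidase (~0.2 U/mL). Cytochrome c reduction was read spectrophotometrically at the Soret band as ΔA/min; % degradation is relative to vehicle.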

[10] = biological target: Cannabinoid receptor 1 (Mus musculus) (UniProt P47746); experiment: Displacement of [3H]SR141716A from CB1 cannabinoid receptor in Swiss mouse brain homogenate; assay type: tissue-based
Method in brief: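 Swiss mouse (30–40 g) whole-brain membranes, 160 µg protein, were incubated with 10 nM [3H]SR141716A plus PMSF (FAAH inhibitor) in Tris/EDTA/MgCl2 buffer with fatty acid-free BSA, pH 7.4, for 1 h at 30 °C. Nonspecific binding was set with 100 µM AM281. Samples were filtered on PEI-treated filters and counted by scintillation; n = 5 animals.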

Mus musculus [11] = experiment: Antinociceptive activity in Swiss mouse at 100 umol/kg, po assessed as increase in latency time; assay type: functional, organism-based
Method in brief: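 Hot plate held at 55 ± 1 °C. Swiss mice of both sexes (18–25 g), fasted 8 h, were given 100 µmol/kg orally. Latency to first paw licking or jumping was read at 0, 30, 60, 90 and 120 min, with a 25 s cut-off. Morphine 39.5 µmol/kg was the positive control; n = 7–10.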

Lymphocyte = experiment: Inhibition of lymphocyte proliferation; assay type: functional, cell-based
Method in brief: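 Nylon wool-enriched splenic T cells in supplemented DMEM + 1% nutridoma were cultured in triplicate with soluble anti-CD3 (2% v/v 145.2C11) and PMA 0.5 ng/mL plus compound for 3 days at 37 °C in 7% CO2. [3H]thymidine (1.0 µCi/well) was added for the last 18 h and incorporation counted; at least 3 experiments.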

T-cell [12] = experiment: Induction of anti CD3-stimulated T-lymphocyte necrosis after 48 hrs; assay type: functional
Method in brief: (§4)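 Nylon wool-enriched mouse splenic T cells (10^6/mL, DMEM + 1% nutridoma) were stimulated with anti-CD3 (145.2C11) plus PMA, with or without compound at 10 µM, for 48 h at 37 °C in 7% CO2. They were stained with FITC-annexin V (apoptosis) and 7-AAD (necrosis) and analysed by flow cytometry. Runs were in triplicate with at least 3 experiments.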

T-cell [13] = experiment: Induction of anti CD3-stimulated T-lymphocyte apoptosis after 48 hrs; assay type: functional; method in brief: as §4

Chain of Cannabinoid receptor 1 (Mus musculus) (P47746 whole entry): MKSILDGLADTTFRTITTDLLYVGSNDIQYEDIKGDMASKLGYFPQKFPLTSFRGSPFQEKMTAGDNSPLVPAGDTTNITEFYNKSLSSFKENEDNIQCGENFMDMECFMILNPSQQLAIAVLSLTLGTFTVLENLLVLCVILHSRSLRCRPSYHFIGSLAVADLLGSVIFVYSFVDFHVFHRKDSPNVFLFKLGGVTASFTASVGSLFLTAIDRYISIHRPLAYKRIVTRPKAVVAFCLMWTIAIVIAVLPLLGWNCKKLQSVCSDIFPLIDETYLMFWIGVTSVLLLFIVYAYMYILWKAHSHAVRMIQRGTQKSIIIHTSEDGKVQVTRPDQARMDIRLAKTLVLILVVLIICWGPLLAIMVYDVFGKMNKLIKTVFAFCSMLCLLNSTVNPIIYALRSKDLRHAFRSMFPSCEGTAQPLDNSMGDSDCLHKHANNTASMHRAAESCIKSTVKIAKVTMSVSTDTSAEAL

Compound | inhibition in vivo at 300 µmol/kg (Rattus norvegicus [1]) | inhibition in vivo at 300 µmol/kg (Mus musculus [2]) | ED50 (Rattus norvegicus [4]) | inhibition in vivo at 300 µmol/kg (Mus musculus [5]) | inhibition in vivo at 100 µmol/kg (Mus musculus [6]) | inhibition in vivo at 100 µmol/kg (Mus musculus [7]) | also measured
O=C(N/N=C/c1cccs1)c1cc2c(cc1[N+](=O)[O-])OCO2 | 3.4% |  |  |  |  |  | 
CC(C)(C)c1cc(/C=N/NC(=O)c2ccc3c(c2)OCO3)cc(C(C)(C)C)c1O | 36.4% | -19.6% | 96.5 µmol/kg | 26.7% | 4.1% | 3.1% | Activity [3]: 45.7%; Activity [8]: 85.2%
O=C(N/N=C/c1ccc[nH]1)c1cc2c(cc1[N+](=O)[O-])OCO2 | 20.9% |  |  |  |  |  | 
O=C(N/N=C/c1ccccn1)c1cc2c(cc1[N+](=O)[O-])OCO2 | 22.8% |  |  |  |  |  | 
O=C(N/N=C/c1cccs1)c1ccc2c(c1)OCO2 | 29.7% | -10.5% | 14.3 µmol/kg | -1.6% | 17.9% | 48.6% | 
O=C(N/N=C/c1ccco1)c1cc2c(cc1[N+](=O)[O-])OCO2 | 4.1% |  |  |  |  |  | 
O=C(N/N=C/c1ccccc1)c1cc2c(cc1[N+](=O)[O-])OCO2 | 3.5% |  |  |  | -21.1% | 1.5% | Activity [9]: 19.6%; Activity [3]: 7.49%; Activity [8]: 83.2%
CC(C)(C)c1cc(/C=N/NC(=O)c2cc3c(cc2[N+](=O)[O-])OCO3)cc(C(C)(C)C)c1O | 31.7% | 24.1% | 195 µmol/kg | 36% | 44.5% | 13.4% | Activity [9]: -2.9%; Activity [3]: 32%; Activity [10]: 71%; Activity (Mus musculus [11]): Active; Activity (Lymphocyte): Active; Activity (T-cell [12]): 0%; Activity (T-cell [13]): 43.8%; Activity [8]: 84.6%
CS(=O)(=O)Nc1ccc([N+](=O)[O-])cc1Oc1ccccc1 [NIMESULIDE] | 57.5% | -10.6% | 22.7 µmol/kg | 100% | 9.3% | 70.3% | 
CCCCC/C=C\C/C=C\C/C=C\C/C=C\CCCC(=O)NCCO [ANANDAMIDE] |  |  |  |  |  |  | Activity (T-cell [12]): 0.1%; Activity (T-cell [13]): 50.8%
O=C(N/N=C/c1ccncc1)c1cc2c(cc1[N+](=O)[O-])OCO2 | 13.3% |  |  |  |  |  | 
